# Rows were chosen to be rich in hits. Some 0.58% of all compounds tested hit in one or more screens of this group.
# OXTR ag = activates the human oxytocin receptor; P30559; CHO-OTR cells, Fluo-8 calcium fluorescence; normalized: DMSO 0%, oxytocin 100%; activation, % at 3 µM; actives 0.32% (n = 320,000); AID 2435;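 active means activation above the mean of all tested compounds plus 3 SD, cutoff set per screening run, cut at about 20% in these data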;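 further: peak over basal fluorescence ratio from a 100 s FLIPR kinetic read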
# zfTRPN1 agonist = agonists of zebrafish TRPN1 channel; HEK293 zebrafish TRPN1-YFP, Fluo-8 calcium fluorescence; 100% = response to 87 µM carbachol; activation, % at 3 µM; actives 0.18% (n = 220,000);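 active means activation above its plate's cutoff, the mean activation of test wells on that plate plus 3 SD, cut at about 19% in these data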;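 further: 0% = DMSO alone and 100% = 87 µM carbachol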
#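 Material: zebrafish TRPN1-YFP in HEK293 cells; Doses: single test compound dose, 3 µM nominal, 0.3% DMSO; Timing: dye loading 1 h at 37 °C, then 30 min room temperature; Technique: intracellular calcium fluorescence with Fluo-8; Benchmarks: high carbachol 87 µM, low DMSO alone.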
# V1R ag counter = activates human V1a receptor in oxytocin agonist counter-screen. CHO-V1R cells, Fluo-8 calcium fluorescence, agonist mode; 0% DMSO, 100% 3 nM vasopressin. activation, % at 3 µM. actives 0.25% (n = 320,000);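 active means activation above the mean activation of all tested compounds plus 3 SD, per screening run, cut at about 20% in these data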;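 further: signal is peak over basal fluorescence ratio across a 100 second FLIPR read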
# TRPML3 ag = activates the human TRPML3 channel. activation, % at 3 µM. HEK293 TRPML3-YFP, Fluo-8 calcium fluorescence; 100% = the carbachol control signal. actives 0.29% (n = 220,000);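 active means activation above its plate's cutoff, the mean activation of the plate's test wells plus 3 SD, cut at about 12% in these data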;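 further: 0% = DMSO only wells and 100% = carbachol wells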
# Target sequence (Q8TDD5 whole entry, looked up): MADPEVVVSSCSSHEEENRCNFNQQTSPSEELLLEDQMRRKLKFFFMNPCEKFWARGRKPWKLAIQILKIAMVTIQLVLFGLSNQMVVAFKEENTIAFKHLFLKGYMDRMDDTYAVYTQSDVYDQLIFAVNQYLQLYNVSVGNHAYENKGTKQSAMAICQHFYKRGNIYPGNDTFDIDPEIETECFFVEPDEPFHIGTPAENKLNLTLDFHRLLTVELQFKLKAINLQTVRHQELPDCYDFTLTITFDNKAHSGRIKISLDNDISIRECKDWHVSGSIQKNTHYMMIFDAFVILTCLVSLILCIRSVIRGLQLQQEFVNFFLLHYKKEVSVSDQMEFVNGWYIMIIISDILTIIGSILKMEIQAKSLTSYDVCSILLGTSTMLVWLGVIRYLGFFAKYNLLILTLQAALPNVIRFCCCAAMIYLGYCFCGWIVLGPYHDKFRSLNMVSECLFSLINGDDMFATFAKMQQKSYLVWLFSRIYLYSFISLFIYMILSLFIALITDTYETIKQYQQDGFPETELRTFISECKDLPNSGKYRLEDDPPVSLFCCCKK
#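 Test system: TRPML3-YFP stable HEK293 cells. Doses: single point at 3 µM. Incubation: dye loading 1 h 37 °C then 30 min ambient, 125 s read. Signal: Fluo-8 calcium dye fluorescence, ex 470-495, em 515-575 nm. Measure: percent activation from peak-to-basal fluorescence ratio, scaled between DMSO and carbachol.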
# OXTR potentiator = human OXTR potentiation. AID 2445. actives 0.061% (n = 320,000). P30559. activation, % at 3 µM. CHO-OTR cells, Fluo-8 calcium fluorescence, potentiator mode; 0% = oxytocin EC15, 100% = EC100;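 active means activation above that plate's cutoff, the mean activation of tested compounds plus 3 SD, cut at about 6.6% in these data, passing the limit was not always enough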;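 further: 100% uses oxytocin at 75 nM as the full agonist control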
#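 Assay system: CHO cell line stably expressing human OTR | Also added: Oxytocin at about EC15, sub-maximal agonist stimulus | Times: Compound 6 min at room temperature before oxytocin, 100 s read | Measured by: Fluo-8 intracellular calcium fluorescence, ex 470-495, em 515-575 nm | Controls: EC15 oxytocin alone as 0%, 75 nM oxytocin as 100%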
# * marks the source's active call; other numbers are inactive results; . = no result shown.
SMILES,OXTR ag,zfTRPN1 agonist,V1R ag counter,TRPML3 ag,OXTR potentiator
CCOC(=O)/C(=C/C=C1\Sc2cc(C)c(C)cc2N1CC)C(C)=O,.,31.1*,.,20.8*,.
CCc1ccc(NC(=O)C(C)OC(=O)/C=C/c2ccc(O)c(OC)c2)cc1 (stereo not given),45.2*,.,33.6*,.,-11.0
COc1ccc(OC)c2sc(N(CCCN(C)C)C(=O)CCS(=O)(=O)c3ccccc3)nc12,5.5,.,1.0,.,-0.8
COc1ccccc1N1CCN(S(=O)(=O)c2ccc(-c3cnc(C4CC4)o3)cc2)CC1,0.2,.,0.7,.,-5.3
COc1ccc(CN2CC(C(=O)NCCCN3CCN(Cc4ccccc4)CC3)CC2=O)cc1 (stereo not given),0.9,-0.4,0.5,-0.3,-4.7
CC(=O)Nc1ccc(N2C(=O)c3cccc4c(O)ccc(c34)C2=O)cc1,172.4*,.,173.7*,.,-27.2
COc1cccc(C(=O)N/N=C/c2ccc(OC)c(COc3ccccc3C(N)=O)c2)c1,1.2,.,1.9,.,-5.9
CC(=O)C1=C(O)C(=O)N(CCC(=O)O)C1c1ccc(Cl)cc1Cl (stereo not given),1.1,-0.5,-0.3,1.0,-6.2
COc1ccc(COn2c(=O)c(C)[n+]([O-])c3ccccc32)cc1OC,0.5,0.5,0.3,0.1,1.3
CC(C)CNC(=O)CSc1nnc2ccccn12,0.6,1.3,0.1,0.4,2.1
NS(=O)(=O)c1ccc(NCCCn2ccnc2)c([N+](=O)[O-])c1,0.3,.,0.2,.,-4.8
CCN(CC)CCn1c(NCc2ccco2)nc2ccccc21,-1.0,1.2,1.5,0.3,-1.4
CC[C@@H](C(=O)[C@@H](C)[C@@H](O)[C@H](C)CCc1ccc(C)c(O)c1C(=O)O)[C@H]1O[C@](CC)([C@H]2CC[C@](O)(CC)[C@H](C)O2)C[C@@H]1C,32.0*,.,42.0*,.,-9.5
C#CCOCCOCCOCCNc1nc(N2CCN(C(=O)[C@H](CCCCN)n3cc(CN)nn3)CC2)nc(N2CCN(C(=O)[C@H](CC(N)=O)n3cc(C(N)[C@H](C)CC)nn3)CC2)n1 (stereo not given in full),0.1,.,0.6,.,-5.6
CCOC(=O)/C(=C/C=C1\Sc2ccccc2N1CC)C(C)=O,46.0*,51.1*,49.3*,22.6*,-17.1
Cc1cc(C)c(S(=O)(=O)Nc2ncccc2C)c(C)c1,-0.4,.,1.4,.,-2.8
Cc1ccc(NS(=O)(=O)c2ccc(C(=O)OCC(=O)Nc3cc(C)on3)cc2)cc1,.,22.5*,.,11.1,.
Fc1ccc(-[n+]2nc(Nc3ccccc3)sc2-c2c(Cl)cccc2Cl)cc1,22.7*,.,24.6*,.,-21.7
O=C(COC(=O)Cc1ccc(F)cc1)NC1CCCC1,0.9,.,-0.8,.,-3.3
COc1ccc(N/N=C(\C#N)C(=N)SCc2ccccc2)cc1,.,19.2*,.,15.3*,.
CCc1ccc(Nc2n[n+](-c3ccccc3)c(-c3c(Cl)cccc3Cl)s2)cc1,47.5*,.,64.0*,.,-20.0
COc1cc(/C=C(\C#N)c2nc3ccccc3o2)ccc1O,29.7*,65.5*,23.9*,16.0*,-32.5
CCOC(=O)/C(=C\C=C1/Sc2ccccc2N1CC)C(C)=O,59.6*,29.9*,40.4*,19.9*,-12.1
CC(C)C(=O)N1CCN(c2ccc(NC(=O)c3ccc4c(c3)OCCO4)cc2)CC1,1.3,3.2,2.2,1.3,-6.9
COc1ccc(C(=O)NNC(=S)NC(=O)c2cccs2)cc1,13.3,.,9.4,.,-15.1
SMILES,OXTR ag,zfTRPN1 agonist,V1R ag counter,TRPML3 ag,OXTR potentiator
CCOc1ccc(NS(=O)(=O)c2ccc(C(=O)NCC(c3cccs3)N3CCOCC3)cc2)cc1 (stereo not given),25.6*,.,25.8*,.,-21.0
Cc1cccc(OCCNc2cc(N3CCN(C)CC3)ccc2[N+](=O)[O-])c1,4.5,0.3,5.9,1.0,2.4
CCOC(=O)N1N=C(C)CC1(O)c1ccc(Cl)cc1 (stereo not given),-0.1,0.6,0.5,0.7,-7.5
OCC1(CCOc2ccccc2)CCN(Cc2cn[nH]c2-c2ccc(F)cc2)CC1,2.6,3.0,0.6,2.3,-22.4
Cn1c2ccccc2c(=O)c2c(=O)n(C3CCCCC3)c(-c3ccco3)nc21,16.5,2.6,28.6*,0.5,-3.3
Cc1ccc(S(=O)(=O)N2CCC(=O)N(C(COCc3ccc(Cl)cc3)C(C)C)CC2)cc1 (stereo not given),-2.1,-1.3,1.3,14.0*,-9.3
COc1ccccc1OCC(=O)Nc1ncc(C)s1,-1.0,.,-0.2,.,1.6
Cc1nn(-c2ccc([N+](=O)[O-])cc2)c2c1C(c1ccc(OC(F)F)cc1)N1C(=N2)C(=O)Nc2ccccc21 (stereo not given),-1.3,0.1,-0.6,-0.6,-0.1
Cc1cc2c(c(=O)n1CCN(C)C)C(c1ccc(Br)cc1)C(C#N)=C(N)O2 (stereo not given),0.8,0.6,0.6,-0.3,6.2
Cc1ccc(NC(=O)C2CCN(C(=O)c3cccs3)CC2)c(C)c1,-1.2,.,0.4,.,-8.1
CC(C)n1cc(CN2CCCC(C(=O)Nc3cccc(-c4cc5ccccc5[nH]4)c3)C2)cn1 (stereo not given),24.4*,.,25.9*,.,-13.9
CCc1ccc(Cn2nnc(C(=O)Nc3ccc(OC)cc3OC)c2N)cc1,29.4*,6.7,24.3*,2.4,-6.2
N#C/C(=C/c1ccccc1)C(=O)NCc1ccccc1,-1.8,0.3,-1.3,0.6,-1.9
CCOc1ccc(N=C2NC(=O)S/C2=C\c2ccc(OC)cc2)cc1,-0.2,1.1,0.1,1.0,-6.2
COC(=O)c1cccc(NC(=O)NC(=O)c2ccc(Cl)cc2)c1,0.0,2.4,-0.2,-0.4,-11.6
O=S(=O)(Nc1ccc(F)cc1)c1ccc(S(=O)(=O)N2CCOCC2)cc1,26.6*,.,21.5*,.,-12.2
OC(CNCCc1ccc(C(F)(F)F)cc1)COC(c1ccccc1)c1ccccc1 (stereo not given),27.3*,.,35.4*,.,-15.3
Cc1noc2ncnc(N3CCN(c4ccc(F)cc4)CC3)c12,-0.1,-0.8,1.8,0.4,1.0
COc1ccc(S(=O)(=O)/N=C2/C=CC(=O)C(C)=C2C)cc1,-1.4,0.4,-0.5,0.2,-7.7
Cc1ccc(C2c3c(C)nn(-c4ccc([N+](=O)[O-])cc4)c3N=C3C(=O)Nc4ccccc4N32)cc1 (stereo not given),-2.0,25.9*,0.2,32.9*,-11.4
Cc1cccc(CSC(Nc2ccc(F)cc2)=C(C#N)C#N)c1,18.4,25.8*,9.6,18.8*,-6.6
CCN(CC)c1ccc(/C=C/c2nc3ccccc3s2)cc1,7.4,4.2,6.0,2.7,-12.0
N=c1sccn1CC(=O)N1CCc2ccccc21,0.9,0.4,1.4,0.8,-4.9
CCNC(=S)N(Cc1ccco1)Cc1cc2cc(OCC)ccc2[nH]c1=O,-0.5,-2.1,-0.1,-0.9,-9.5
Cc1cc(C)c(S(=O)(=O)c2ccccc2C)c(SCC(C)C)n1,-1.0,-0.2,0.1,0.8,-13.1

# Compound activity from PubChem.
